Assay results published in ChEMBL document CHEMBL1135775 (J Med Chem, 2002).
“And” between values parts separate entries of the source, which are not always exact repeats. Identical values can stand only once.

What was measured:
[1] = biological target: Sodium-dependent dopamine transporter (Rattus norvegicus, UniProt P23977); assay: Ability to displace [3H]WIN-35428 from Dopamine Transporter of rat striatal membrane
Procedure, shortened: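 Rat striatum (male Sprague-Dawley, 200-225 g) homogenised in ice-cold sucrose phosphate buffer pH 7.4, washed, resuspended at 10 mg/mL. Filtration on PEI-soaked GF/B filters, scintillation counting. Four experiments in triplicate.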

[2] = Ratio of the IC50 value of Mazindol to that of the compound.; type: functional
[3] = Discrimination ratio against DAT as ratio of IC50 to that of Ki uptake to DAT.; type: functional
[4] = biological target: T1, Sodium-dependent noradrenaline transporter (Homo sapiens, UniProt P23975); assay: Displacement of [125I]RTI-55 from human Norepinephrine transporter expressed in HEK cells; type: cell-based, HEK293
T1 sequence (P23975 whole entry): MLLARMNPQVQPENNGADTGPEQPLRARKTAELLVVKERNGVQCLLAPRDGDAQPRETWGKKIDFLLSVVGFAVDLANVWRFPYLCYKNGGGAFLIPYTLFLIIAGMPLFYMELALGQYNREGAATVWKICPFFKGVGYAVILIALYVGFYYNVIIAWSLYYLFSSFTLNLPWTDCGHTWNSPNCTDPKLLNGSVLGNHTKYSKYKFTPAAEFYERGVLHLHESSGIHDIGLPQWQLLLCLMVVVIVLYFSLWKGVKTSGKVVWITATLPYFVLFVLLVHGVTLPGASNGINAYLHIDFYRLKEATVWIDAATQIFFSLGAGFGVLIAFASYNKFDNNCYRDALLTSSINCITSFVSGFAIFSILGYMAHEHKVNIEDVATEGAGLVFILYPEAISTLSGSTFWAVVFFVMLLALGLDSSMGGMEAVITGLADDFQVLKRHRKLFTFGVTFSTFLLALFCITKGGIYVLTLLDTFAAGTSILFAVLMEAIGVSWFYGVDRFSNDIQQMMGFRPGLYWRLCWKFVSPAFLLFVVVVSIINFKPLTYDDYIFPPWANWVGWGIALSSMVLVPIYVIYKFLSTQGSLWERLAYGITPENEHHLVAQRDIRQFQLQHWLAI

[5] = Discrimination ratio against SERT as ratio of IC50 to that of Ki uptake to SERT.; type: functional
[6] = biological target: T2, Sodium-dependent serotonin transporter (Homo sapiens, UniProt P31645); assay: Displacement of [125I]- RTI-55 from Serotonin transporter expressed in HEK cells; type: cell-based, HEK293
T2 sequence (P31645 whole entry): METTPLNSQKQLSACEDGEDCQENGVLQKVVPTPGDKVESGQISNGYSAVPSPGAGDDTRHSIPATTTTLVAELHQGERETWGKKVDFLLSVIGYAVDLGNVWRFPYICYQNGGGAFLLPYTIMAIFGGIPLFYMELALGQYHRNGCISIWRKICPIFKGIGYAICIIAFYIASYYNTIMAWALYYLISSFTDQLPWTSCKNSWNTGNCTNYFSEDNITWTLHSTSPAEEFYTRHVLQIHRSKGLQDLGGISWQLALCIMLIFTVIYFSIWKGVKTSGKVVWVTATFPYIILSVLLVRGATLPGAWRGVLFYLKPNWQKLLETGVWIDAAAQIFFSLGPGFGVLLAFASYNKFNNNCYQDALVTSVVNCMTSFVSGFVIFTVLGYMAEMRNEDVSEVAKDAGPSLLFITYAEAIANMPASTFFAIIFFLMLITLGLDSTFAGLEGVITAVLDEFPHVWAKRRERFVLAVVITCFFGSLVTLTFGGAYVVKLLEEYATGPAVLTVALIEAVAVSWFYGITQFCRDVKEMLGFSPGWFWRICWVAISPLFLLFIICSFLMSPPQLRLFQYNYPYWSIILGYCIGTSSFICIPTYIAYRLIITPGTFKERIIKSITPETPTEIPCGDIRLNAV
Procedure, shortened: (§1)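 Membranes from HEK293 cells expressing hDAT, hSERT or hNET (10–15 μg protein) preincubated 10 min with test compound in Krebs-HEPES pH 7.4. Two or three experiments in duplicate; IC50 converted to Ki by Cheng-Prusoff.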

[7] = biological target: T2, Sodium-dependent serotonin transporter; assay: Inhibition of 5-HT uptake in HEK cells expressing human serotonin transporter (hSERT); type: functional, cell-based, HEK293
Procedure, shortened: (§2)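 Scraped HEK293 cells expressing hSERT or hDAT in Krebs-HEPES, preincubated 10 min at 25 °C with test compound. Uptake started with [3H]serotonin or [3H]dopamine (20 nM final), stopped after 10 min by filtration on PEI-soaked GF/C filters.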

[8] = biological target: Monoamine transporters; serotonin & dopamine (Homo sapiens) (UniProt P31645+Q01959); assay: Selectivity ratio as ratio of IC50 value against SERT to that of DAT; type: protein assay
Monoamine transporters; serotonin & dopamine (Homo sapiens), sequence (P31645 whole entry, looked up): as the sequence (P31645 whole entry) above
Monoamine transporters; serotonin & dopamine (Homo sapiens), sequence (Q01959 whole entry, looked up): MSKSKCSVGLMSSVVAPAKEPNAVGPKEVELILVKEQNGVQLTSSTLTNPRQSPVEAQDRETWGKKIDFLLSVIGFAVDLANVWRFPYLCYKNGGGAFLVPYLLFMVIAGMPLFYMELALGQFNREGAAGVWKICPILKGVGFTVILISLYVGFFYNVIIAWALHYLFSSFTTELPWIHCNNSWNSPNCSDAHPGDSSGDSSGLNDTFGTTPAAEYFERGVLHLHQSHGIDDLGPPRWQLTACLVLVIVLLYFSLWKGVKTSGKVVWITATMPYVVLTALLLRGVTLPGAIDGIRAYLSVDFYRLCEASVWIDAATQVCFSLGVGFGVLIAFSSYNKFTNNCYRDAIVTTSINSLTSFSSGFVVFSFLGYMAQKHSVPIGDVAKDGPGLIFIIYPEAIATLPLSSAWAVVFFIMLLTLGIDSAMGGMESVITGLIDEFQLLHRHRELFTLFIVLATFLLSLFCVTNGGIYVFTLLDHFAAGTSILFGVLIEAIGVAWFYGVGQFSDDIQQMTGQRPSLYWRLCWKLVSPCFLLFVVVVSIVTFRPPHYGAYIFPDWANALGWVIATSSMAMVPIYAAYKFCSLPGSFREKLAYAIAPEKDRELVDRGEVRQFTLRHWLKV

[9] = biological target: T1, Sodium-dependent noradrenaline transporter; assay: Inhibition of NE uptake in HEK cells expressing human noradrenaline transporter (hNET); type: functional, cell-based, HEK293
[10] = biological target: T3, Sodium-dependent dopamine transporter (Homo sapiens, UniProt Q01959); assay: Displacement of [125I]- RTI-55 from Dopamine transporter expressed in HEK cells; type: cell-based, HEK293; procedure, shortened: as §1
T3 sequence (Q01959 whole entry): as the sequence (Q01959 whole entry, looked up) above

[11] = Discrimination ratio against NET as ratio of IC50 to that of Ki uptake to NET.; type: functional
[12] = biological target: T3, Sodium-dependent dopamine transporter; assay: Inhibition of dopamine uptake in HEK cells expressing human dopamine transporter (hDAT); type: functional, cell-based, HEK293; procedure, shortened: as §2
[13] = biological target: Monoamine transporters; Norepinephrine & dopamine (Homo sapiens) (UniProt Q01959+P23975); assay: Selectivity ratio as ratio of IC50 value against NET to that of DAT; type: protein assay
Monoamine transporters; Norepinephrine & dopamine (Homo sapiens), sequence (P23975 whole entry, looked up): as the sequence (P23975 whole entry) above
Monoamine transporters; Norepinephrine & dopamine (Homo sapiens), sequence (Q01959 whole entry, looked up): as the sequence (Q01959 whole entry, looked up) above

[14] = biological target: T1, Sodium-dependent noradrenaline transporter; assay: Ability to displace [125I]- RTI-55 binding at the Norepinephrine transporter site on HEK cells expressing cDNA for the human transporter (hNET); type: cell-based, HEK293
Procedure, shortened: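 Membranes from HEK293 cells expressing hDAT, hSERT or hNET (10–15 μg protein) preincubated 10 min with test compound in Krebs-HEPES pH 7.4. Then 40–80 pM [125I]RTI-55 added, 90 min at 25 °C, GF/C filtration. […] Two or three experiments in duplicate; IC50 converted to Ki by Cheng-Prusoff.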

[15] = biological target: T3, Sodium-dependent dopamine transporter; assay: Ability to block the uptake of […] at the Dopamine transporter of HEK cells expressing cDNA for the human transporter (hDAT); type: functional, cell-based, HEK293

Sodium-dependent dopamine transporter (Rattus norvegicus, UniProt P23977), sequence (P23977 whole entry): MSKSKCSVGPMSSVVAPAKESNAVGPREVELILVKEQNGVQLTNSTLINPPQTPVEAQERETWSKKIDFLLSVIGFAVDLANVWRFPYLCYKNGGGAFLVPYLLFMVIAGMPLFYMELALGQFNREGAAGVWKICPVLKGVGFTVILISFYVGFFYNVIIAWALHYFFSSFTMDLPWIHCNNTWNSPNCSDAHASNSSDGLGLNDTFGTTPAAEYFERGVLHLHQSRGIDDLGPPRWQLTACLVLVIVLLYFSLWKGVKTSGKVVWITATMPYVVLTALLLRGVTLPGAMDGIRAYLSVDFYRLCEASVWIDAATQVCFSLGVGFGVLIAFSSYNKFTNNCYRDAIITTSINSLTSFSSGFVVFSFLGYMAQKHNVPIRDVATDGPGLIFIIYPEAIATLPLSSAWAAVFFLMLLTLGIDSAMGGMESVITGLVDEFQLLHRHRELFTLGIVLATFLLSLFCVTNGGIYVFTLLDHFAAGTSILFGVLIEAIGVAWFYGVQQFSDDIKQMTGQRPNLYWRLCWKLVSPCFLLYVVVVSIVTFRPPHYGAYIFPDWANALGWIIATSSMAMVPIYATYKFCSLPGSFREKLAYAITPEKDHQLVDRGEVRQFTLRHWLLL

`COC1(c2ccc(Cl)cc2)c2ccccc2C2=NCCN21` (centres undefined) gave an IC50 [1] of 1010 nM and a Ratio [2] of 0.008.

For `CC1(c2ccc(Cl)cc2)c2ccccc2C2=NCCCN21` (centres undefined), the Ratio [2] was 0.3.

`OC1(c2ccccn2)c2ccccc2C2=NCCN21` (centres undefined) gave a Ratio [2] of less than 0.002.

For `OC1(c2ccccc2)c2ccccc2C2=NCCN21` (centres undefined), the Ratio [3] was 0.7, the Ki [4] was 100 nM and the Ratio [5] was 1.2. It also gave a Ki [6] of 1760 nM, an IC50 [7] of 2140 nM and a Ratio [8] of 1.6. It also gave an IC50 [9] of 2.8 nM, a Ratio [2] of 0.1 and a Ki [10] of 1070 nM. For the same molecule, the Ratio [11] was 0.03, the IC50 [12] was 730 nM and the Ratio [13] was 0.1.

`OC1(c2ccc3c(c2)OCCO3)c2ccccc2C2=NCCN21` (centres undefined) gave a Ratio [2] of 0.03.

With `C=CCOc1cccc(C2(O)c3ccccc3C3=NCCCN32)c1` (centres undefined) the IC50 [1] was 219 nM and the Ratio [2] was 0.2.

Molecule `COc1cc(C2(O)c3ccccc3C3=NCCN32)cc(OC)c1OC` (centres undefined) has a Ratio [2] of less than 0.002.

For `COc1ccc(C2(O)c3ccccc3C3=NCCN32)cc1` (centres undefined), the Ratio [2] was 0.4.

In the case of `Clc1ccc(C2c3ccccc3C3=NCCN32)cc1` (centres undefined), the Ki [4] is reported as 170 nM, the Ki [6] is reported as 26 nM and the IC50 [7] is reported as 15 nM. It also gave an IC50 [9] of 6.9 nM, a Ratio [2] of 1.4 and a Ki [10] of 23 nM. For the same molecule, the IC50 [12] was 6 nM.

In the case of `OC1(c2ccc(C(F)(F)F)cc2)c2ccccc2C2=NCCN21` (centres undefined), the Ratio [2] is reported as 0.03.

`OC1(c2cccnc2)c2ccccc2C2=NCCN21` (centres undefined) gave a Ratio [2] of 0.013.

Work on `OC1(c2cccc(C(F)(F)F)c2)c2ccccc2C2=NCCN21` (centres undefined) yielded a Ratio [2] of 0.04.

Molecule `OC1(c2ccc(Cl)cc2)c2ccccc2C2=NCCCN21` (centres undefined) has a Ratio [3] of 2.2, a Ratio [5] of 1.4 and an IC50 [7] of 53 nM. The Ratio [8] was 23, the IC50 [9] was 4.9 nM and the Ratio [2] was 8.1 and 10.1. The Ratio [11] was 2.2, the IC50 [12] was 3.7 nM and the Ratio [13] was 10.6.

`CN(C)Cc1ccc(C2(O)c3ccccc3C3=NCCN32)cc1` (centres undefined) gave a Ratio [2] of 0.003.

With `OC1(c2ccccc2)c2c(Cl)cccc2C2=NCCN21` (centres undefined) the Ratio [2] was 0.1.

`Oc1ccc(C2(O)c3ccccc3C3=NCCCN32)cc1` (centres undefined) showed a Ratio [3] of 0.7, a Ki [4] of 380 nM and a Ratio [5] of 0.8. For the same molecule, the Ki [6] was 77 nM, the IC50 [7] was 60 nM and the Ratio [8] was 0.9. It also gave an IC50 [9] of 1.9 nM, a Ratio [2] of 2.4 and a Ki [10] of 87.1 nM. It also gave a Ratio [11] of 0.005, an IC50 [12] of 59 nM and a Ratio [13] of 4.4.

Molecule `COc1ccc(C2(O)c3ccccc3C3=NCCN32)cc1OC` (centres undefined) has a Ratio [2] of 0.001.

Molecule `COc1cccc2c1C(O)(c1ccc(Cl)cc1)N1CCN=C21` (centres undefined) has a Ratio [3] of 5.8, a Ki [4] of 23.1 nM and a Ratio [5] of 1.8. It also gave a Ki [6] of 1990 nM, an IC50 [7] of 3600 nM and a Ratio [8] of 193. The IC50 [9] was 1.73 nM, the Ratio [2] was 0.6 and the Ki [10] was 10.3 nM. The Ratio [11] was 0.07, the IC50 [12] was 60 nM and the Ratio [13] was 2.2.

For `OC1(c2ccc3c(c2)OCO3)c2ccccc2C2=NCCCN21` (centres undefined), the Ratio [3] was 0.8, the IC50 [1] was 1.94 nM and the Ratio [5] was 3.2. For the same molecule, the Ki [6] was 25.6 nM, the IC50 [7] was 83 nM and the Ratio [8] was 10. It also gave a Ki [14] of 8.8 nM, an IC50 [9] of 0.62 nM and a Ki [10] of 2.55 nM. For the same molecule, the Ratio [11] was 0.07, the IC50 [15] was 2.21 nM and the Ratio [13] was 3.5.
